The values that follow come from ChEMBL document CHEMBL1122937, “[(Aminomethyl)arloxy]acetic acid esters. A new class of high-ceiling diuretics. 3. Variation in the bridge between the aromatic rings to complete mapping of the receptor” (J Med Chem, 1985).

The source made the active and inactive calls. The rule behind the calls is not given here.

Data set [1] is described as follows: Distribution coefficient in octanol-pH 7.0 phosphate buffer was measured at room temperature. The format is physicochemical.
Data set [2] is described as follows: pKa value was evaluated. The format is physicochemical. The method, boiled down:
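UV absorption spectra were recorded in a buffer series spanning the pH range from fully protonated to fully deprotonated phenolic OH. Absorbance vs pH curves were fit by nonlinear regression, solving for the extinction coefficients of both forms and the pKa. For the amine pKa the buffers were extended to pH 12.0.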

Data set [3] concerns Rattus norvegicus. The experiment in a line: Natriuretic potency expressed as oral dose necessary to produce an excretion of 2 mequiv of Na+/kg in the rat urine during the 4 hr period after dosing; Inactive. It is filed as functional, organism-based. The method, boiled down: (§1)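 Rats were dosed orally in dose–response experiments. Urine volume, Na+, K+ and Cl- were measured. ED2 is the oral dose in mg/kg giving excretion of 2 mequiv Na+/kg in urine over the 4 h after dosing.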

Data set [4] concerns Rattus norvegicus. The experiment in a line: Natriuretic potency expressed as oral dose necessary to produce an excretion of 2 mequiv of Na+/kg in the rat urine during the 4 hr period after dosing. It is filed as functional. In outline: as §1
The subject of data set [5] is Rattus norvegicus. Kind of data set: Natriuretic potency expressed as oral dose necessary to produce an excretion of 2 mequiv of Na+/kg in the rat urine during the 4 h period after dosing; Inactive. The format is functional, organism-based. In outline:
as §1

The logD is lipophilicity at a set pH, counting ionised and neutral species. Read a low logD as a more hydrophilic compound. For orientation: pKa means the negative logarithm of the acid dissociation constant. With `CCOC(=O)COc1ccc(C(=O)c2ccc(O)c(CN)c2)cc1`, the pH-dependent lipophilicity (logD) in data set [1] came to 0.3. The pKa in data set [2] was found to be 7.34.

`CCOC(=O)COc1ccc(COc2ccc(O)c(CN)c2)c(Cl)c1Cl`: the ED2 entry in the data set on Rattus norvegicus [3] was “inactive”.

For the compound `CCOC(=O)COc1ccc(-c2ccc(O)c(CN)c2)c(Cl)c1Cl`, the ED2 result in the data set with Rattus norvegicus [3] is “inactive”.

`CCOC(=O)COc1ccc(Sc2ccc(O)c(CN)c2)c(Cl)c1Cl.Cl`: the ED2 in the data set on Rattus norvegicus [4] turned out to be 1 mg/kg.

Turning to `CCOC(=O)COc1ccc(C(=O)Nc2ccc(O)c(CN)c2)c(Cl)c1Cl`, in the data set on Rattus norvegicus [3], the ED2 entry was “inactive”.

With `CCOC(=O)COc1ccc(C(=O)c2ccc(O)c(CN)c2)c(Cl)c1Cl.Cl`, in data set [1], the logD is 1.41. Also, the ED2 in the data set with Rattus norvegicus [4] turned out to be 2.5 mg/kg. In data set [2], this compound displayed a pKa of 6.38.

`CCOC(=O)COc1ccc(S(=O)(=O)c2ccc(O)c(CN)c2)c(Cl)c1Cl` showed a log distribution coefficient (logD) in data set [1] of 1.25. For the same compound, the ED2 entry with Rattus norvegicus [5] was “inactive”. In addition, in data set [2], the pKa was determined as 6.67.

As to `COC(=O)COc1ccc([S+]([O-])c2ccc(O)c(CN)c2)c(Cl)c1Cl.Cl` (stereo unspecified), the ED2 in the data set with Rattus norvegicus [4] was determined as 16.3 mg/kg.

As to `CCOC(=O)COc1ccc(C(=O)C(=O)c2ccc(O)c(CN)c2)c(Cl)c1Cl`, the ED2 entry with Rattus norvegicus [3] is “inactive”.

Compound `CCOC(=O)COc1ccc(Cc2ccc(O)c(CN)c2)c(Cl)c1Cl.Cl` came in with a logD in data set [1] of 1.66. In addition, the ED2 in the data set with Rattus norvegicus [4] was found to be 7.5 mg/kg. Moreover, the pKa in data set [2] amounted to 8.73.

For `CCOC(=O)COc1ccc2c(-c3ccc(O)c(CN)c3)noc2c1Cl.Cl`, in the data set with Rattus norvegicus [4], the ED2 amounted to 35 mg/kg.

For the compound `CCOC(=O)COc1ccc(Oc2ccc(O)c(CN)c2)c(Cl)c1Cl.Cl`, in data set [1], the logD came out at 1.82. In addition, the ED2 in the data set with Rattus norvegicus [4] worked out at 0.8 mg/kg. For the same compound, the pKa in data set [2] turned out to be 8.55.
